“And” between values parts separate entries of the source, which are not always exact repeats. Equal entries are not always repeated. Where two headings read alike, the source gives them in different places.
Assays:
wild type cytochrome bo3 [1] = target: T1, wild type cytochrome bo3 (Escherichia coli, UniProt P0ABI8); experiment: steady state ubiquinol-1 oxidase activity; format: biochemical, E. coli; details: for pattern of inhibition: double-reciprocal plot vs ubiquinol-1
cytochrome bo3 D188A [2] = target: T2, cytochrome bo3 D188A (Escherichia coli, UniProt P0ABI8, D188A); experiment: steady state ubiquinol-1 oxidase activity; format: biochemical, E. coli; details: read-out: KM UQ1H2
cytochrome bo3 D188N [3] = target: T3, cytochrome bo3 D188N (Escherichia coli, UniProt P0ABI8, D188N); experiment: steady state ubiquinol-1 oxidase activity; format: biochemical, E. coli; details: read-out: KM UQ1H2
cytochrome bo3 R257Q [4] = target: T4, cytochrome bo3 R257Q (Escherichia coli, UniProt P0ABI8, R257Q); experiment: steady state ubiquinol-1 oxidase activity; format: biochemical, E. coli; details: read-out: KM UQ1H2
cytochrome bo3 W^II136A [5] = target: cytochrome bo3 W^II136A (Escherichia coli, UniProt P0ABI8+P0ABJ1, W136A); experiment: steady state ubiquinol-1 oxidase activity; format: biochemical, E. coli; details: read-out: KM UQ1H2
wild type cytochrome bo3 [6] = target: T1, wild type cytochrome bo3; experiment: EPR of the semiquinone formed at the QH-site; format: biochemical, E. coli; details: excess (5-fold) of inhibitor
Procedure, shortened: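 Continuous-wave X-band EPR of wild-type enzyme purified in dodecylmaltoside, carrying bound ubiquinone-8 at the QH site. Enzyme was incubated with a 5-fold excess of test compound, at 50 μM enzyme in one series. Sample preparation followed earlier published methods.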

wild type cytochrome bo3 [7] = target: T1, wild type cytochrome bo3; experiment: HQNO binding monitored by fluorescence anisotropy; design: species or system E. coli; details: for Kd: read-out: Kd HQNO
[8] = target: wild type cytochrome bo3 (no bound Q8) (Escherichia coli, UniProt P0ABI8); experiment: HQNO binding monitored by fluorescence anisotropy; design: species or system E. coli; details: read-out: Kd HQNO
Procedure, shortened: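 Quinone-free enzyme was made by diluting ≥50-fold into 50 mM K2HPO4, 0.1% Triton X-100, pH 8.3, and binding to Ni-NTA for several hours at 4 °C. It was washed into dodecylmaltoside, eluted with 100 mM imidazole and dialysed. Enzyme was titrated into pH 8.3 dodecylmaltoside buffer holding fixed 1 μM test compound. Anisotropy was read at ex 341/em 480 nm against a ligand-free control, and fit with an independent-sites model.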

cytochrome bo3 D188A [9] = target: T2, cytochrome bo3 D188A; experiment: HQNO binding monitored by fluorescence anisotropy; design: species or system E. coli; details: read-out: Kd HQNO
cytochrome bo3 D188N [10] = target: T3, cytochrome bo3 D188N; experiment: HQNO binding monitored by fluorescence anisotropy; design: species or system E. coli; details: read-out: Kd HQNO
cytochrome bo3 R257Q [11] = target: T4, cytochrome bo3 R257Q; experiment: HQNO binding monitored by fluorescence anisotropy; design: species or system E. coli; details: read-out: Kd HQNO
cytochrome bo3 W^II136A [12] = target: cytochrome bo3 W^II136A (Escherichia coli, UniProt P0ABI8); experiment: HQNO binding monitored by fluorescence anisotropy; design: species or system E. coli; details: read-out: Kd HQNO
cytochrome bo3 H98S = cytochrome bo3 H98S (Escherichia coli, UniProt P0ABI8, H98S); experiment: HQNO binding monitored by fluorescence anisotropy; design: species or system E. coli; details: read-out: Kd HQNO
Sequence of cytochrome bo3 H98S (P0ABI8 whole entry H98S): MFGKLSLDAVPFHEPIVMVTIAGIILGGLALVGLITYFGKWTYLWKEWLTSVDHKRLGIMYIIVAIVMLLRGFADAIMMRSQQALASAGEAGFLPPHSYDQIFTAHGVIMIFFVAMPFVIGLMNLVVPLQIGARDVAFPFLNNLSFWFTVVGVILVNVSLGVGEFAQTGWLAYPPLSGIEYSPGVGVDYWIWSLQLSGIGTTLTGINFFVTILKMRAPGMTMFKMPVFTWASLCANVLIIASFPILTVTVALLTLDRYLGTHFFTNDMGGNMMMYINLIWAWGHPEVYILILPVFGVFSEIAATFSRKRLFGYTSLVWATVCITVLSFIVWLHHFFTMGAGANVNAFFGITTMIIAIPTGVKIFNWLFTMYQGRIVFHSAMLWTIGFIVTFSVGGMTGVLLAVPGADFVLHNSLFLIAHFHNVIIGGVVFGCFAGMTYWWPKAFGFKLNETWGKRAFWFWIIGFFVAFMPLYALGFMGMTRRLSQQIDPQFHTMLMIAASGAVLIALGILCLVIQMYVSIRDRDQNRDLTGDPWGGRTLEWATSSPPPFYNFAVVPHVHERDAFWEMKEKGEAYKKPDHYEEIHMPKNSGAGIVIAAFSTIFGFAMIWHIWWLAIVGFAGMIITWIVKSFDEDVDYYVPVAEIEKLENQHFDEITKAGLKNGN
Sequence of cytochrome bo3 H98S (P0ABJ3 whole entry, further chain): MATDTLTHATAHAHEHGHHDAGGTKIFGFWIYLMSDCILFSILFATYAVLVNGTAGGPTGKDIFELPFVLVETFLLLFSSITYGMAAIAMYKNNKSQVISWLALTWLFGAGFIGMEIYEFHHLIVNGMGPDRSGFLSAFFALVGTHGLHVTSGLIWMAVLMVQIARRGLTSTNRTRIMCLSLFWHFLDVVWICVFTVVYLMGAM
Sequence of cytochrome bo3 H98S (P0ABJ6 whole entry, further chain): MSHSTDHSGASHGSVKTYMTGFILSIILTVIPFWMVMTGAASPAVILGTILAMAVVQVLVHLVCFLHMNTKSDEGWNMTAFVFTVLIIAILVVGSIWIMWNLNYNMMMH
Sequence of cytochrome bo3 H98S (P0ABJ1 25-315, further chain): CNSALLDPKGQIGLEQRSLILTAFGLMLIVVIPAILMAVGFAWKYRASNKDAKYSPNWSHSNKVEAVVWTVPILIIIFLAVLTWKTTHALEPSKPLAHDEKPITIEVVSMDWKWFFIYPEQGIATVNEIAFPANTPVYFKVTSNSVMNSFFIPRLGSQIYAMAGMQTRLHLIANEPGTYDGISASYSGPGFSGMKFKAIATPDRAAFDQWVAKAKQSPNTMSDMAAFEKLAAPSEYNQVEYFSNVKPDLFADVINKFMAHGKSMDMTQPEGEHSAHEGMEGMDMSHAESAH

T1 sequence (P0ABJ1 25-315): as the sequence (P0ABJ1 25-315, further chain) above
T1 sequence (P0ABJ3 whole entry, further chain): as the sequence (P0ABJ3 whole entry, further chain) above
T1 sequence (P0ABJ6 whole entry, further chain): as the sequence (P0ABJ6 whole entry, further chain) above
T1 sequence (P0ABI8 whole entry): as the sequence (P0ABI8 whole entry H98S) above, with S98H counted along it
T4 sequence (P0ABJ1 25-315): as the sequence (P0ABJ1 25-315, further chain) above
T4 sequence (P0ABI8 whole entry R257Q): as the sequence (P0ABI8 whole entry H98S) above, with S98H, R257Q counted along it
T4 sequence (P0ABJ3 whole entry, further chain): as the sequence (P0ABJ3 whole entry, further chain) above
T4 sequence (P0ABJ6 whole entry, further chain): as the sequence (P0ABJ6 whole entry, further chain) above
T3 sequence (P0ABI8 whole entry D188N): as the sequence (P0ABI8 whole entry H98S) above, with S98H, D188N counted along it
T3 sequence (P0ABJ3 whole entry, stated change not applied, further chain): as the sequence (P0ABJ3 whole entry, further chain) above
T3 sequence (P0ABJ6 whole entry, further chain): as the sequence (P0ABJ6 whole entry, further chain) above
T3 sequence (P0ABJ1 25-315, further chain): as the sequence (P0ABJ1 25-315, further chain) above
T2 sequence (P0ABI8 whole entry D188A): as the sequence (P0ABI8 whole entry H98S) above, with S98H, D188A counted along it
T2 sequence (P0ABJ6 whole entry, further chain): as the sequence (P0ABJ6 whole entry, further chain) above
T2 sequence (P0ABJ3 whole entry, stated change not applied, further chain): as the sequence (P0ABJ3 whole entry, further chain) above
T2 sequence (P0ABJ1 25-315, further chain): as the sequence (P0ABJ1 25-315, further chain) above
Sequence of cytochrome bo3 W^II136A (Escherichia coli, UniProt P0ABI8) (P0ABJ6 whole entry): as the sequence (P0ABJ6 whole entry, further chain) above
Sequence of cytochrome bo3 W^II136A (Escherichia coli, UniProt P0ABI8) (P0ABJ3 whole entry, further chain): as the sequence (P0ABJ3 whole entry, further chain) above
Sequence of cytochrome bo3 W^II136A (Escherichia coli, UniProt P0ABI8) (P0ABI8 whole entry): as the sequence (P0ABI8 whole entry H98S) above, with S98H counted along it
Sequence of cytochrome bo3 W^II136A (Escherichia coli, UniProt P0ABI8) (P0ABJ1 25-315 W136A, further chain): as the sequence (P0ABJ1 25-315, further chain) above, with W112A counted along it
Sequence of cytochrome bo3 W^II136A (Escherichia coli, UniProt P0ABI8+P0ABJ1, W136A) (P0ABI8 whole entry): as the sequence (P0ABI8 whole entry H98S) above, with S98H counted along it
Sequence of cytochrome bo3 W^II136A (Escherichia coli, UniProt P0ABI8+P0ABJ1, W136A) (P0ABJ6 whole entry, further chain): as the sequence (P0ABJ6 whole entry, further chain) above
Sequence of cytochrome bo3 W^II136A (Escherichia coli, UniProt P0ABI8+P0ABJ1, W136A) (P0ABJ1 25-315 W136A): as the sequence (P0ABJ1 25-315, further chain) above, with W112A counted along it
Sequence of cytochrome bo3 W^II136A (Escherichia coli, UniProt P0ABI8+P0ABJ1, W136A) (P0ABJ3 whole entry, further chain): as the sequence (P0ABJ3 whole entry, further chain) above
Sequence of wild type cytochrome bo3 (no bound Q8) (P0ABJ3 whole entry): as the sequence (P0ABJ3 whole entry, further chain) above
Sequence of wild type cytochrome bo3 (no bound Q8) (P0ABJ1 25-315, further chain): as the sequence (P0ABJ1 25-315, further chain) above
Sequence of wild type cytochrome bo3 (no bound Q8) (P0ABI8 whole entry): as the sequence (P0ABI8 whole entry H98S) above, with S98H counted along it
Sequence of wild type cytochrome bo3 (no bound Q8) (P0ABJ6 whole entry, further chain): as the sequence (P0ABJ6 whole entry, further chain) above

SMILES | Km (wild type cytochrome bo3 [1]; read-out: KM UQ1H2, wild type) | Km (cytochrome bo3 D188A [2]) | Km (cytochrome bo3 D188N [3]) | Km (cytochrome bo3 R257Q [4]) | Km (cytochrome bo3 W^II136A [5]) | pattern of inhibition (wild type cytochrome bo3 [1]) | effect on formation of the semiquinone at the QH-site (EPR signal) (wild type cytochrome bo3 [6]) | Ki (wild type cytochrome bo3 [1]; read-out: Ki, inhibition of ubiquinol-1 oxidase activity by HQNO, coupled assay, enzyme with ubiquinone-8 bound to the QH site) | Kd (wild type cytochrome bo3 [7]; wild type + 300 μM Q1) | Kd (wild type cytochrome bo3 [7]; wild type + 1500 μM Q1) | Kd (wild type cytochrome bo3 [7]; wild type, one equivalent of ubiquinone-8 bound, 1 μM HQNO, pH 8.3) | number of HQNO binding sites (best fit, independent sites model) (wild type cytochrome bo3 [7]; wild type with ubiquinone-8 bound) | Kd [8] | Kd (cytochrome bo3 D188A [9]) | Kd (cytochrome bo3 D188N [10]) | Kd (cytochrome bo3 R257Q [11]) | Kd (cytochrome bo3 W^II136A [12]) | Kd (cytochrome bo3 H98S)
COc1c(O)c(C)c(CC=C(C)C)c(O)c1OC [UQ1H2, ubiquinol-1] | 53 µM | 56 µM | 52 µM | 60 µM | 63 µM |  |  |  |  |  |  |  |  |  |  |  |  | 
CCCCCCCCCCc1c(C)c(=O)c2ccccc2n1O [AC1-10, aurachin C1-10] |  |  |  |  |  | competitive | prevents formation of the semiquinone EPR signal |  |  |  |  |  |  |  |  |  |  | 
CCCCCCCc1cc(=O)c2ccccc2n1O [HQNO] |  |  |  |  |  | noncompetitive | prevents formation of the semiquinone | 0.74 µM | 4.1 µM | 6.8 µM | 4 µM | 1.1 and 1 | 5.8 µM | 5 µM | 4 µM | 4 µM | 4.1 µM | 3.6 µM

— article PMC2922442 (Biochimica et biophysica acta, 2010)
